# Results from ChEMBL document CHEMBL1136727, “Regioselective covalent modification of hemoglobin in search of antisickling agents” (J Med Chem, 2003).
# Values joined by “and” are separate entries in the source; they are usually repeats but may differ in a detail not shown here. Equal entries are not always repeated.
# Key:
# [1] = target: T1, Hemoglobin HbA (Homo sapiens) (UniProt P69905+P68871); test: Ratio of compound modified hemoglobin aggregation […]; type: functional
# [2] = target: T1, Hemoglobin HbA (Homo sapiens); test: Inhibition of sickle hemoglobin aggregation using standard saturation solubility (CSAT) assay; type: functional
# In short: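 Saturation solubility (Csat) of deoxy HbS or inhibitor-modified HbS in 50 mM phosphate, pH 7.0. CO is removed by photodissociation under oxygen. HbSO2 at 35 g/dL is deoxygenated on ice with 0.9 M sodium dithionite solution, then centrifuged 1 h at 30 °C. Supernatant Hb is measured spectrophotometrically, and activity is expressed as the solubility increase over the unmodified HbS control.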
# [3] = target: Hemoglobin subunit beta (Homo sapiens) (UniProt P68871); test: Percent modification of human Hemoglobin beta (100 uM) after 3h of incubation
# In short: (§1)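 HbA·CO at 100 μM final (tetramer) reacted with isothiocyanate at a 2:1 compound:Hb molar ratio in 50 mM ammonium acetate, pH 7.3, with 2% DMSO or buffer alone, for 3 h at 37 °C. An aliquot was diluted in acetonitrile/water with 0.2% formic acid and analysed by electrospray MS to give percent modified α- and β-subunit. Some compounds were run in triplicate.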
# [4] = target: Hemoglobin subunit alpha (Homo sapiens) (UniProt P69905); test: Percent modification of human Hemoglobin alpha (100 uM) after 3h of incubation; in short: as §1
# [5] = target: T1, Hemoglobin HbA (Homo sapiens); test: Affinity towards oxygen by hemoglobin after modification by compound; type: functional
# [6] = target: Hemoglobin subunit alpha (Homo sapiens) (UniProt P69905); test: Percent modification of human hemoglobin alpha (100 uM) after 3h of incubation; in short: as §1
# [7] = target: Hemoglobin subunit alpha (Homo sapiens) (UniProt P69905); test: Percent modification of alpha-subunit of human hemoglobin (100 uM) after 3h of incubation; in short: as §1
# Hemoglobin subunit alpha (Homo sapiens), sequence (P69905 whole entry): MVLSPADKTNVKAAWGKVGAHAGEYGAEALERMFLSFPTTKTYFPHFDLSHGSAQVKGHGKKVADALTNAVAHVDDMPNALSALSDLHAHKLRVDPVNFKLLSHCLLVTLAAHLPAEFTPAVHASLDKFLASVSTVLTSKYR
# T1 sequence (P68871 2-147 partner limits assumed): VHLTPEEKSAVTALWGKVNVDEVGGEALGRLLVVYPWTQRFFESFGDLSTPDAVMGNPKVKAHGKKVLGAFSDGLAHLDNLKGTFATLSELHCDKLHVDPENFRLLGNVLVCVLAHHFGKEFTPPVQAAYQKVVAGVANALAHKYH
# T1 sequence (P69905 2-142 limits assumed): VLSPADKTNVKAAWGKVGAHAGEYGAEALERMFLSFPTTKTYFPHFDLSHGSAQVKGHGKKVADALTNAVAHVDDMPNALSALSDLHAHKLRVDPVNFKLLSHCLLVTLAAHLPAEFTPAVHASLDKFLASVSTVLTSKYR
# Hemoglobin subunit beta (Homo sapiens), sequence (P68871 2-147 limits assumed): as the sequence (P68871 2-147 partner limits assumed) above
Modification [3],Modification [6],Structure (SMILES),Csat/Co [1],Csat [2],Modification [4] [%],Co [5],Modification [7] [%]
–,–,CN(C)CCCCSC#N,1.23 and 1.22 and 1.27,18.8 g dl-1 and 19.1 g dl-1 (2×),–,15.3 g/dL and 15.6 g/dL and 15.1 g/dL,–
–,–,CCN(CC)CCCCSC#N,1.3 (2×) and 1.27,20.7 g/dL and 19.1 g/dL and 19.7 g/dL,–,15.9 g/dL and 15 g/dL and 15.1 g/dL,–
3%,35%,N#CSc1ccc(C(=O)O)c(O)c1,–,–,–,–,–
–,–,CN(C)CCCCCSC#N,1.34 and 1.35 and 1.37,21.3 g/dL and 20.2 g/dL and 20.7 g/dL,–,15.9 g/dL and 15 g/dL and 15.1 g/dL,–
24%,7%,N#CSCCc1c[nH]c2ccccc12,–,–,–,–,–
58%,6%,N#CSCc1ccncc1,–,–,–,–,–
17% and 16% and 15%,36% and 42%,CCN(CC)CCNC(=O)c1ccc(SC#N)cc1,–,–,40,–,–
–,–,N#CSCCN1CCCCC1,1.24 (2×) and 1.23,20.9 g/dL and 20.1 g/dL and 20.5 g/dL,–,16.8 g/dL and 16.4 g/dL and 16.5 g/dL,–
8%,–,N#CSc1ccc(O)cc1,–,–,51,–,–
–,–,N#CSCCCCCO,1.11,18.8 g/dL,–,17 g/dL,–
24%,0%,N#CSCCCN1CCCC1=O,–,–,–,–,–
–,–,CCN(CC)CCCCCSC#N,1.33 and 1.36 and 1.35,21.1 g dl-1 and 20.4 g dl-1 (2×),–,15.9 g/dL and 15 g/dL and 15.1 g/dL,–
18%,0%,N#CSC1CCC(O)CC1 (stereo not given),–,–,–,–,–
–,–,CCN(CC)CCSC#N,1.24 and 1.22 (2×),21 g/dL and 19.8 g/dL and 20.1 g/dL,–,17 g/dL and 16.2 g/dL and 16.5 g/dL,–
13%,42%,N#CSc1ccc(CC(=O)O)cc1,–,–,–,–,–

Structure (SMILES),Modification [3],Modification [6],Csat/Co [1],Csat [2],Modification [4] [%],Co [5],Modification [7] [%]
CN(C)c1ccc(SC#N)cc1,10%,–,1.07,18.2 g/dL,48,17 g/dL,–
CCN(CC)CCCSC#N,37%,0%,1.24 and 1.2 and 1.22,19.9 g/dL and 19.6 g/dL and 19.7 g/dL,–,16.1 g/dL and 16.3 g/dL and 16.2 g/dL,–
N#CSCCCn1ccnc1,13%,7%,1.21 and 1.15 and 1.18,20.6 g/dL and 18.6 g/dL and 19.6 g/dL,–,17 g/dL and 16.2 g/dL and 16.5 g/dL,–
N#CSc1ccc(CCO)cc1,8% and 9% (2×),72%,1.1,18.7 g/dL,66,17 g/dL,72
COC(CSC#N)OC,33%,11%,1.07 (2×) and 1.04,18.2 g/dL and 17.4 g/dL and 17.3 g/dL,–,17 g/dL and 16.2 g/dL and 16.5 g/dL,–
N#CCCSC#N,21%,10%,1.08 and 1.1 and 1.09,17.4 g/dL and 17.8 g/dL and 17.7 g/dL,–,16.1 g/dL and 16.3 g/dL and 16.2 g/dL,–
